Assay results taken from ChEMBL document CHEMBL3272012, “5-(Tetradecyloxy)-2-furancarboxylic acid and related hypolipidemic fatty acid-like alkyloxyarylcarboxylic acids” (J Med Chem, 1977).

Legend:
Rattus norvegicus [1] = experiment: Increase in liver weight in Wistar rat at 496 umol/kg/day administered through diet for 4 days; format: ADME, organism-based; conditions: in vivo, po, 96 h
Rattus norvegicus [2] = experiment: Hypolipidemic activity in Wistar rat assessed as reduction in plasma triglyceride level at 460 umol/kg/day administered through diet for 10 days; format: functional; conditions: 240 h
Rattus norvegicus [3] = experiment: Increase in cholesterol level in Wistar rat liver at 496 umol/kg/day administered through diet for 4 days; format: ADME, organism-based; conditions: in vivo, po, 96 h
Rattus norvegicus [4] = experiment: Increase in cholesterol level in Wistar rat liver at 460 umol/kg/day administered through diet for 10 days; format: ADME, organism-based; conditions: in vivo, po, 240 h
Rattus norvegicus [5] = experiment: Increase in liver weight in Wistar rat at 460 umol/kg/day administered through diet for 10 days; format: ADME, organism-based; conditions: in vivo, po, 240 h
Rattus norvegicus [6] = experiment: Hypolipidemic activity in Wistar rat assessed as reduction in plasma triglyceride level at 496 umol/kg/day administered through diet for 4 days; format: functional; conditions: 96 h
Rattus norvegicus [7] = experiment: Hypolipidemic activity in Wistar rat assessed as reduction in plasma cholesterol level at 460 umol/kg/day administered through diet for 10 days; format: functional; conditions: 240 h
Outline: (§1)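 Young male Wistar rats, 170-190 g initial weight, groups of six, given compound mixed thoroughly into Purina Lab Chow ad libitum for 4 or 10 days as stated. Daily dose calculated from food consumption and body weight. Bled by cardiac puncture at end of treatment; plasma cholesterol measured by automated procedure. Expressed as percent reduction versus simultaneous untreated control group; Student's t test.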

Rattus norvegicus [8] = experiment: Hypolipidemic activity in Wistar rat assessed as reduction in plasma cholesterol level at 496 umol/kg/day administered through diet for 4 days; format: functional; conditions: 96 h; outline: as §1
Rattus norvegicus [9] = experiment: Increase in cholesterol level in Wistar rat liver at 275 umol/kg/day administered through diet for 10 days; format: ADME, organism-based; conditions: in vivo, po, 240 h
Rattus norvegicus [10] = experiment: Increase in cholesterol level in Wistar rat liver at 407 umol/kg/day administered through diet for 4 days; format: ADME, organism-based; conditions: in vivo, po, 96 h
Rattus norvegicus [11] = experiment: Hypolipidemic activity in Wistar rat assessed as reduction in plasma cholesterol level at 407 umol/kg/day administered through diet for 4 days; format: functional; conditions: 96 h
Outline: (§2)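 Young male Wistar rats, 170-190 g at start, in groups of six, given compound mixed into Purina Lab Chow ad libitum for 4 or 10 days as stated. Daily dose was calculated from food consumption and body weight. Plasma was taken by cardiac puncture at the end and cholesterol measured by automated procedure. Results are % reduction versus a concurrent untreated control group, with Student's t test.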

Rattus norvegicus [12] = experiment: Hypolipidemic activity in Wistar rat assessed as reduction in plasma triglyceride level at 275 umol/kg/day administered through diet for 10 days; format: functional; conditions: 240 h
Outline: (§3)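 Young male Wistar rats, 170-190 g initial weight, six per group, fed drug mixed thoroughly into Purina Lab Chow ad libitum for the stated days; daily dose calculated from food consumption and body weight. Bled by cardiac puncture at end; plasma cholesterol and triglycerides by automated procedures, expressed as percent reduction versus simultaneous untreated controls; Student's t test.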

Rattus norvegicus [13] = experiment: Increase in liver weight in Wistar rat at 511 umol/kg/day administered through diet for 10 days; format: ADME, organism-based; conditions: in vivo, po, 240 h
Rattus norvegicus [14] = experiment: Hypolipidemic activity in Wistar rat assessed as reduction in plasma cholesterol level at 511 umol/kg/day administered through diet for 10 days; format: functional; conditions: 240 h; outline: as §1
Rattus norvegicus [15] = experiment: Hypolipidemic activity in Wistar rat assessed as reduction in plasma triglyceride level at 407 umol/kg/day administered through diet for 4 days; format: functional; conditions: 96 h
Rattus norvegicus [16] = experiment: Increase in liver weight in Wistar rat at 149 umol/kg/day administered through diet for 10 days; format: ADME, organism-based; conditions: in vivo, po, 240 h
Rattus norvegicus [17] = experiment: Increase in liver weight in Wistar rat at 275 umol/kg/day administered through diet for 10 days; format: ADME, organism-based; conditions: in vivo, po, 240 h
Rattus norvegicus [18] = experiment: Hypolipidemic activity in Wistar rat assessed as reduction in plasma triglyceride level at 149 umol/kg/day administered through diet for 10 days; format: functional; conditions: 240 h, read-out: INH; outline: as §3
Rattus norvegicus [19] = experiment: Hypolipidemic activity in Wistar rat assessed as reduction in plasma triglyceride level at 511 umol/kg/day administered through diet for 10 days; format: functional; conditions: 240 h
Rattus norvegicus [20] = experiment: Hypolipidemic activity in Wistar rat assessed as reduction in plasma cholesterol level at 275 umol/kg/day administered through diet for 10 days; format: functional; conditions: 240 h; outline: as §2
Rattus norvegicus [21] = experiment: Increase in cholesterol level in Wistar rat liver at 149 umol/kg/day administered through diet for 10 days; format: ADME, organism-based; conditions: in vivo, po, 240 h
Rattus norvegicus [22] = experiment: Increase in liver weight in Wistar rat at 407 umol/kg/day administered through diet for 4 days; format: ADME, organism-based; conditions: in vivo, po, 96 h
Rattus norvegicus [23] = experiment: Increase in cholesterol level in Wistar rat liver at 511 umol/kg/day administered through diet for 10 days; format: ADME, organism-based; conditions: in vivo, po, 240 h
Rattus norvegicus [24] = experiment: Hypolipidemic activity in Wistar rat assessed as reduction in plasma cholesterol level at 149 umol/kg/day administered through diet for 10 days; format: functional; conditions: 240 h; outline: as §2
Rattus norvegicus [25] = experiment: Hypolipidemic activity in Wistar rat assessed as reduction in plasma triglyceride level at 462 umol/kg/day administered through diet for 10 days; format: functional; conditions: 240 h
Rattus norvegicus [26] = experiment: Hypolipidemic activity in Wistar rat assessed as reduction in plasma cholesterol level at 462 umol/kg/day administered through diet for 10 days; format: functional; conditions: 240 h; outline: as §1
Rattus norvegicus [27] = experiment: Hypolipidemic activity in Wistar rat assessed as reduction in plasma triglyceride level at 453 umol/kg/day administered through diet for 4 days; format: functional; conditions: 96 h
Rattus norvegicus [28] = experiment: Increase in liver weight in Wistar rat at 453 umol/kg/day administered through diet for 4 days; format: ADME, organism-based; conditions: in vivo, po, 96 h
Rattus norvegicus [29] = experiment: Increase in liver weight in Wistar rat at 462 umol/kg/day administered through diet for 10 days; format: ADME, organism-based; conditions: in vivo, po, 240 h
Rattus norvegicus [30] = experiment: Hypolipidemic activity in Wistar rat assessed as reduction in plasma cholesterol level at 453 umol/kg/day administered through diet for 4 days; format: functional; conditions: 96 h; outline: as §1
Rattus norvegicus [31] = experiment: Increase in cholesterol level in Wistar rat liver at 462 umol/kg/day administered through diet for 10 days; format: ADME, organism-based; conditions: in vivo, po, 240 h
Rattus norvegicus [32] = experiment: Hypolipidemic activity in Wistar rat assessed as reduction in plasma cholesterol level at 470 umol/kg/day administered through diet for 4 days; format: functional; conditions: 96 h; outline: as §1
Rattus norvegicus [33] = experiment: Increase in liver weight in Wistar rat at 470 umol/kg/day administered through diet for 4 days; format: ADME, organism-based; conditions: in vivo, po, 96 h
Rattus norvegicus [34] = experiment: Hypolipidemic activity in Wistar rat assessed as reduction in plasma triglyceride level at 470 umol/kg/day administered through diet for 4 days; format: functional; conditions: 96 h
Rattus norvegicus [35] = experiment: Increase in cholesterol level in Wistar rat liver at 470 umol/kg/day administered through diet for 4 days; format: ADME, organism-based; conditions: in vivo, po, 96 h
Rattus norvegicus [36] = experiment: Hypolipidemic activity in Wistar rat assessed as reduction in plasma triglyceride level at 428 umol/kg/day administered through diet for 10 days; format: functional; conditions: 240 h
Rattus norvegicus [37] = experiment: Hypolipidemic activity in Wistar rat assessed as reduction in plasma cholesterol level at 428 umol/kg/day administered through diet for 10 days; format: functional; conditions: 240 h; outline: as §1

Structure (SMILES): CCCCCCCCCCCCCOc1ccc(C(=O)OC)cc1
- Activity (Rattus norvegicus [1]): 20%
- inhibition in vivo at 460 µmol/kg (Rattus norvegicus [2]): 70%
- Activity (Rattus norvegicus [3]): 9%
- Activity (Rattus norvegicus [4]): 6%
- Activity (Rattus norvegicus [5]): 20%
- inhibition in vivo at 496 µmol/kg (Rattus norvegicus [6]): 31%
- inhibition in vivo at 460 µmol/kg (Rattus norvegicus [7]): 25%
- inhibition in vivo at 496 µmol/kg (Rattus norvegicus [8]): 27%

Structure (SMILES): CCCCCCCCCCCCCCOc1ccc(C(=O)O)cc1
- Activity (Rattus norvegicus [9]): 4%
- Activity (Rattus norvegicus [10]): 1%
- inhibition in vivo at 407 µmol/kg (Rattus norvegicus [11]): 31%
- inhibition in vivo at 275 µmol/kg (Rattus norvegicus [12]): 46%
- Activity (Rattus norvegicus [13]): 19%
- inhibition in vivo at 511 µmol/kg (Rattus norvegicus [14]): 24%
- inhibition in vivo at 407 µmol/kg (Rattus norvegicus [15]): 39%
- Activity (Rattus norvegicus [16]): 7%
- Activity (Rattus norvegicus [17]): 20%
- inhibition in vivo at 149 µmol/kg (Rattus norvegicus [18]): 49%
- inhibition in vivo at 511 µmol/kg (Rattus norvegicus [19]): 36%
- inhibition in vivo at 275 µmol/kg (Rattus norvegicus [20]): 33%
- Activity (Rattus norvegicus [21]): 7%
- Activity (Rattus norvegicus [22]): 14%
- Activity (Rattus norvegicus [23]): 2%
- inhibition in vivo at 149 µmol/kg (Rattus norvegicus [24]): 16%

Structure (SMILES): CCCCCCCCCCCCCCOc1cccc(C(=O)OC)c1
- inhibition in vivo at 462 µmol/kg (Rattus norvegicus [25]): 59%
- inhibition in vivo at 462 µmol/kg (Rattus norvegicus [26]): 24%
- inhibition in vivo at 453 µmol/kg (Rattus norvegicus [27]): 51%
- Activity (Rattus norvegicus [28]): 0%
- Activity (Rattus norvegicus [29]): 0%
- inhibition in vivo at 453 µmol/kg (Rattus norvegicus [30]): 0%
- Activity (Rattus norvegicus [31]): 12%

Structure (SMILES): CCCCCCCCCCCCOc1ccc(C(=O)O)cc1
- inhibition in vivo at 470 µmol/kg (Rattus norvegicus [32]): 33%
- Activity (Rattus norvegicus [33]): 22%
- inhibition in vivo at 470 µmol/kg (Rattus norvegicus [34]): 58%
- Activity (Rattus norvegicus [35]): 22%
- inhibition in vivo at 428 µmol/kg (Rattus norvegicus [36]): 31%
- inhibition in vivo at 428 µmol/kg (Rattus norvegicus [37]): 16%
